TRPML3 ag: human TRPML3 channel agonists, primary screen, cell-based, HEK293 TRPML3-YFP, Fluo-8 calcium fluorescence, 3 µM | actives 0.29% (n = 220,000) | 100% = the carbachol control signal | AID 1448, 2008 | activation, % at 3 µM;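 active means activation above its plate's cutoff, the mean activation of the plate's test wells plus 3 SD, cut at about 12% in these data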
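Test system: HEK293 cells stably carrying human TRPML3-YFP; Doses: single dose, 3 µM final nominal compound, 0.3% DMSO final; Schedule: dye loading 1 h 37 °C then 30 min ambient, 125 s read; Technique: Fluo-8 calcium fluorescence; Benchmarks: high control carbachol 87 µM, low control DMSO.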
OX1R antag-1: antagonists of human orexin 1 receptor (OX1R). Orexin/Hypocretin receptor type 1 (Homo sapiens), O43613. OX1R-expressing cells, FRET antagonist read-out. inhibition, % at 6.6 µM. actives 1.8% (n = 330,000). AID 485270, 2010; in the data active means inhibition mostly above about 38%, no sharp cut-off; inactive means mostly below about 40%
Target sequence (O43613 whole entry, looked up): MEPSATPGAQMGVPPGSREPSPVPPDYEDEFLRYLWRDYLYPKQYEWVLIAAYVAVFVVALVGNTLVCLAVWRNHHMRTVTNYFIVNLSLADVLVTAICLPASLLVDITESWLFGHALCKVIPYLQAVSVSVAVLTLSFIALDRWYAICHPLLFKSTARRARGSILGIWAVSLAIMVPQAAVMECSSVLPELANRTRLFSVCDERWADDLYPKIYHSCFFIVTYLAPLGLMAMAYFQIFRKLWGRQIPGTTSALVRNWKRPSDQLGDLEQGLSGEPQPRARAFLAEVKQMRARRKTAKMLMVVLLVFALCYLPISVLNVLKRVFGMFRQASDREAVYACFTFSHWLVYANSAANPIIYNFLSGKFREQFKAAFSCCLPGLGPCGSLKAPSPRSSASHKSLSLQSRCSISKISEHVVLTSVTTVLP
GPR7 antag: GPR7 receptor antagonists, primary screen, cell-based, fluorescence, single concentration; GPR7-expressing cells, fluorescence antagonist assay; AID 1861, 2009; actives 1.1% (n = 290,000); inhibition, % at 4.4 µM; in the data active means inhibition above about 16%, passing the limit was not always enough;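 further: cells stimulated with the agonist NPW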
Target sequence (P48145 whole entry, looked up): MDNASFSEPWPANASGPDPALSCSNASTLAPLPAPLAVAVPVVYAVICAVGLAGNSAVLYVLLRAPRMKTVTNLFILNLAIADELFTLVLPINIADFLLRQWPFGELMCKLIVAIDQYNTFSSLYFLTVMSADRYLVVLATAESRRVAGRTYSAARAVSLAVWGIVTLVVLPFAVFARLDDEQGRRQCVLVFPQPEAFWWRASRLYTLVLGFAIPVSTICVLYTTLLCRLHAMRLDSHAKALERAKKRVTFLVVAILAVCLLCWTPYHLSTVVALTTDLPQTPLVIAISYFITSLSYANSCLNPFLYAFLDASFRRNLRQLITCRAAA
zfTRPN1 agonist: zebrafish TRPN1 channel agonists, primary screen, cell-based, HEK293, calcium fluorescence. transient receptor potential cation channel N1 (TRPN1/NompC), Danio rerio. HEK293 zebrafish TRPN1-YFP, Fluo-8 calcium fluorescence; 100% = response to 87 µM carbachol. activation, % at 3 µM. actives 0.18% (n = 220,000). AID 1424, 2008;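 active means activation above its plate's cutoff, the mean activation of test wells on that plate plus 3 SD, cut at about 19% in these data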
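Material: zebrafish TRPN1-YFP in HEK293 cells; Doses: single test compound dose, 3 µM nominal, 0.3% DMSO; Timing: dye loading 1 h at 37 °C, then 30 min room temperature; Technique: intracellular calcium fluorescence with Fluo-8; Benchmarks: high carbachol 87 µM, low DMSO alone.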
CHO parental Ca: ATP-evoked calcium signal inhibitors, parental CHO, primary screen, counter-screen for OX1R antagonist project, cell-based, fluorescence, Fluo-8 calcium dye; actives 0.63% (n = 330,000); inhibition, % at 5.6 µM; parental CHO-K1, ATP-induced calcium, Fluo-8 fluorescence;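 active means inhibition above that plate's mean sample inhibition plus 3 SD, cut at about 26% in these data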
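Material: parental CHO cells / Compound: single nominal dose of 5.6 µM per compound / Signal: Fluo-8 fluorescence / Replicates: singlicate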
OX1R antag-2: OX1R (HCRTR1) antagonists, primary screen, fluorescence, CHO/OX1R cells, Fluo-8 calcium, orexin A | inhibition, % at 5 µM | actives 0.43% (n = 330,000) | Orexin/Hypocretin receptor type 1 (Homo sapiens), O43613 | Fluo-8 calcium fluorescence;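 active means inhibition above its plate's threshold, mean inhibition of all tested compounds on the plate plus 3 SD, cut at about 37% in these data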
OX1R HTRF conf: OX1R (HCRTR1) antagonists, confirmation, cell-based, HTRF. inhibition, % at 6.6 µM. OX1R-expressing cells, HTRF antagonist assay. actives 49% (n = 1,800). AID 492964, 2010. shares compounds with OX1R antag-1; in the data active means inhibition above about 55%;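 further: CHO cells expressing OX1R stimulated with orexin A at about EC80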
CHO-K1 HTRF: signal inhibition in parental CHO-K1 cells, counter-screen for OX1R antagonist project, cell-based, HTRF. inhibition, % at 6.6 µM. HTRF counterscreen. shares compounds with OX1R antag-1. AID 493232, 2011. actives 48% (n = 1,800); in the data active means inhibition above about 17%
Large screens that a line does not name were inactive (follow-up assays come after a bar, where shown). The list is not random: actives were taken first. Their share in the collection is about 3.2%.

CCC(C)C(NC(=O)C1CCC(C)CC1)C(=O)NCCc1ccc(S(N)(=O)=O)cc1 (stereo unspecified)	none (no result: TRPML3 ag, zfTRPN1 agonist)
COc1cccc(/C=N/NC(=O)C(=O)Nc2ccccc2OC(F)(F)C(F)F)c1O	OX1R antag-1 97 | OX1R HTRF conf 93 | CHO-K1 HTRF inactive
O=c1nc(-c2ccccc2)cn[nH]1	OX1R antag-1 148 | OX1R HTRF conf inactive | CHO-K1 HTRF 37
CC(C)Cn1c(N)c(C(=O)COC(=O)c2ccc([N+](=O)[O-])o2)c(=O)n(C)c1=O	OX1R antag-1 81 | OX1R HTRF conf inactive | CHO-K1 HTRF 24
COc1cc(OC)cc(C(=O)Nc2cccc3cccnc23)c1	OX1R antag-1 81 (no result: TRPML3 ag, zfTRPN1 agonist) | OX1R HTRF conf 75 | CHO-K1 HTRF inactive
O=C(O)C1(P(=O)(c2ccc(Cl)cc2)c2ccc(Cl)cc2)CC1	none
CN(C)CCNC(=O)C1CCN(S(=O)(=O)c2ccc3ccccc3c2)CC1	none (no result: TRPML3 ag, zfTRPN1 agonist)
NC(=O)N=Nc1c(O)[nH]c2ccc([N+](=O)[O-])cc12	OX1R antag-1 102 | OX1R HTRF conf inactive | CHO-K1 HTRF 63
CC(C)N(CC#CCC(O)(c1ccccc1)c1ccccc1)C(C)C	none
Cc1cc(C)c(S(N)(=O)=O)c(C)c1N(C)S(=O)(=O)c1ccc(Cl)cc1	none (no result: TRPML3 ag, zfTRPN1 agonist)
COCC(=O)N1CCN(c2ccc([N+](=O)[O-])cc2)CC1	OX1R antag-1 160 | OX1R HTRF conf inactive | CHO-K1 HTRF 41
O=C(NN=C(Cc1ccccc1)Cc1ccccc1)C1CC1	none
CCc1ccccc1NC(=O)CCc1nc(-c2cccs2)no1	none
Cc1nc(-c2ccc(C(=O)Nc3cccc(Br)c3)cc2)cs1	OX1R antag-1 88 | OX1R HTRF conf inactive | CHO-K1 HTRF inactive
O=C(CCCOc1cccc(Br)c1)NCCOc1ccccc1	none (no result: TRPML3 ag, zfTRPN1 agonist)
CC(C)NC(=O)C1(c2ccccc2)CC1(Cl)Cl (stereo unspecified)	none
Cn1c2ccccc2c2cc(/C=N/NC(=O)c3ccc(N)cc3)ccc21	OX1R antag-1 88 (no result: TRPML3 ag, zfTRPN1 agonist) | OX1R HTRF conf 88 | CHO-K1 HTRF inactive
COc1ccc(C(=O)Nc2cc(OC)cc3cccnc23)cc1	OX1R antag-1 99 (no result: TRPML3 ag, zfTRPN1 agonist) | OX1R HTRF conf 86 | CHO-K1 HTRF 22
COc1ccc(CNC(=O)COC(=O)c2[nH]c(C)c(C(C)=O)c2C)cc1OC	none (no result: TRPML3 ag, GPR7 antag, zfTRPN1 agonist)
CCOc1ccc(N(CC(=O)N/N=C/c2cc([N+](=O)[O-])ccc2Cl)S(C)(=O)=O)cc1	OX1R antag-1 81 | OX1R HTRF conf inactive | CHO-K1 HTRF inactive
Cc1ccc(C(=O)Oc2cccc(NC(=O)c3cccs3)c2)cc1S(=O)(=O)N1CCOCC1	OX1R antag-1 79 | OX1R HTRF conf inactive | CHO-K1 HTRF inactive
O=C(Nc1cccc(/C=C/c2ccccn2)c1)c1cc(Cl)ccn1	OX1R antag-1 80 (no result: TRPML3 ag, zfTRPN1 agonist) | OX1R HTRF conf 85 | CHO-K1 HTRF inactive
CC1CCCCC1NC(=O)CN(C)S(=O)(=O)c1cccc2nsnc12 (stereo unspecified)	OX1R antag-1 84 | OX1R HTRF conf inactive | CHO-K1 HTRF 24
O=C1C=C(Nc2ccc(O)cc2)C(=O)c2ccccc21	OX1R antag-1 79 | OX1R HTRF conf inactive | CHO-K1 HTRF 25
Cc1cccc(NC(=O)C2CCCN(S(=O)(=O)c3cccc4nsnc34)C2)c1 (stereo unspecified)	OX1R antag-1 91 | OX1R HTRF conf 57 | CHO-K1 HTRF inactive
CCOC(=O)c1ccc(Nc2cc(C)nc(-c3ccccc3)n2)cc1	OX1R antag-1 83 (no result: TRPML3 ag, zfTRPN1 agonist) | OX1R HTRF conf inactive | CHO-K1 HTRF inactive
COc1cccc(C(=O)NC2CC3CCCC(C2)N3CC(=O)Nc2ccccc2C(F)(F)F)c1 (stereo unspecified)	OX1R antag-1 90 (no result: TRPML3 ag, zfTRPN1 agonist) | OX1R HTRF conf 89 | CHO-K1 HTRF inactive
CC1CCN(S(=O)(=O)c2ccc(Cl)cc2)CC1	none
COc1ccc(C(C(=O)NCC2CCCO2)N(C(=O)c2snc(C(N)=O)c2N)c2ccccc2C)cc1OC (stereo unspecified)	none (no result: TRPML3 ag, zfTRPN1 agonist)
COC(=O)c1sccc1NC(=O)c1ccc(OC)cc1	OX1R antag-1 89 | OX1R HTRF conf 68 | CHO-K1 HTRF inactive
CSCCC(NS(=O)(=O)c1ccccc1F)C(=O)N1CCCCCCC1 (stereo unspecified)	none (no result: TRPML3 ag, zfTRPN1 agonist)
COc1ccc(C2CC(=O)c3c([nH]c(C(=O)OC(C)C)c3C)C2)cc1OC (stereo unspecified)	none
CC(C)CC(=O)Nc1c2c(nn1-c1ccc(F)cc1)CS(=O)C2 (stereo unspecified)	none (no result: TRPML3 ag, zfTRPN1 agonist)
CCOC(=O)c1cc2[nH]c3ccccc3c2[n+](-c2ccc([N+](=O)[O-])cc2)c1N	OX1R antag-1 138 | OX1R HTRF conf 57 | CHO-K1 HTRF 69
Cc1nc(SCC(=O)NCC2CCCO2)[nH]c(=O)c1C (stereo unspecified)	none (no result: TRPML3 ag, GPR7 antag, zfTRPN1 agonist)
O=C(CSc1nnc2ccccn12)NNC(=O)c1ccccc1	none
CCN(C(=O)COC(=O)/C=C/c1cnc2ccccc2n1)C1CCS(=O)(=O)C1 (stereo unspecified)	OX1R antag-1 82 | OX1R HTRF conf inactive | CHO-K1 HTRF 46
CC(=O)N(C)C1=C(O)c2ccccc2C(=O)C1=O	OX1R antag-1 83 | OX1R HTRF conf inactive | CHO-K1 HTRF 94
O=C(O)c1cc2nccc(-c3ccco3)n2n1	none
CN(C)CCNC(=O)C(=O)NCC1OCCN1S(=O)(=O)c1ccc([N+](=O)[O-])cc1 (stereo unspecified)	OX1R antag-1 89 | OX1R HTRF conf inactive | CHO-K1 HTRF 60
COc1ccc(C#Cc2c(-c3ccccc3)n(-c3ccccc3)c3ccc(CO)cc23)cc1	none (no result: TRPML3 ag, GPR7 antag, zfTRPN1 agonist)
CC(C)(C)n1[nH]c2c3c(ccc2c1=O)C(=O)c1ccccc1C3=O	OX1R antag-1 129 | OX1R HTRF conf inactive | CHO-K1 HTRF 43

Screening data from PubChem BioAssay.
